According to ChEMBL document CHEMBL3112563, “The benzimidazole based drugs show good activity against T. gondii but poor activity against its proposed enoyl reductase enzyme target” (Bioorg Med Chem Lett, 2014):
≈ marks a conversion by molar mass, not a printed value. Calls of active or inactive are those of the source. No cut-off for these calls is given here.

Columns and labels:
PC-3 = test: Cytotoxicity against human PC3 cells at 10 uM after 96 hrs by luciferase reporter gene assay; format: cell-based; conditions: pc-3, 96 h
Procedure, shortened: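 Confluent luciferase-expressing PC3-Luc cells in phenol red-free DMEM (10% FCS, 1% L-glutamine, 1% penicillin-streptomycin) given compound at 10 nM–10 µM. D-luciferin potassium salt added at 150 µg/ml at 48 and 96 h, then bioluminescence imaged for 1 min. Cytotoxicity taken as loss of signal. Controls: 1% Triton X (positive) and vehicle.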

HFF = test: Cytotoxicity against HFF assessed as cell viability at 10 uM after 72 hrs by WST-1 assay; format: cell-based; conditions: human
Procedure, shortened: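 Host HFF incubated with compound at 10 µM for 72 h. Viability read by WST-1 staining. DMSO at several concentrations in the culture medium gave a standard toxicity curve.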

Toxoplasma gondii [1] = test: Antiparasitic activity against tachyzoite stage of Toxoplasma gondii RH infected in HFF assessed as inhibition of parasite growth after 72 hrs by yellow fluorescence reporter gene assay; format: functional
Procedure, shortened: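 HFF infected with 3200 RH-YFP tachyzoites (type 1, stably transfected with yellow fluorescence gene) and treated with compound at the indicated concentrations. Relative YFP fluorescence read after 72 h at excitation/emission 510/540 nm. Controls: pyrimethamine/sulfadiazine (positive), 0.1% DMSO (negative).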

[2] = target: T1, Enoyl-acyl carrier reductase (Toxoplasma gondii, UniProt Q6UCJ9); test: Inhibition of Toxoplasma gondii enoyl-ACP reductase-NADH complex
T1 sequence (Q6UCJ9 whole entry): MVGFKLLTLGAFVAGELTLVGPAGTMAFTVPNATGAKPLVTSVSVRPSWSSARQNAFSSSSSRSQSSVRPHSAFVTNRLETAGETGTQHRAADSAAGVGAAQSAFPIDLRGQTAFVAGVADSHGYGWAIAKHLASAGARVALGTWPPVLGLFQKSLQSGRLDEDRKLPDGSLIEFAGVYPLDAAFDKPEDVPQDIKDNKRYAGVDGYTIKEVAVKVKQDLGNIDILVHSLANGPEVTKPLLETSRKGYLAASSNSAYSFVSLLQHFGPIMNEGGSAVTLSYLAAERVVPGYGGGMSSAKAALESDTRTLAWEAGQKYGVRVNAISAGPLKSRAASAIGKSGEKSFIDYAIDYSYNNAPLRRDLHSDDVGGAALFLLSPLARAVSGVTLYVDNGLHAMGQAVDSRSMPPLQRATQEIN

Toxoplasma gondii [3] = test: Antiparasitic activity against tachyzoite stage of Toxoplasma gondii PRU infected in HFF assessed as inhibition of parasite growth at 10 uM after 72 hrs by yellow fluorescence reporter gene assay; format: functional

Row | Structure (SMILES) | Activity (PC-3) | Activity (HFF) | MIC50 (Toxoplasma gondii [1]) [µM] | IC50 [2] [nM] | inhibition (Toxoplasma gondii [3])
1 | Cc1cc2ncn(Cc3ccc(Cl)cc3)c2cc1C | Non-toxic | Non-toxic | 4 (≈ 1.08 µg/mL) | > 1000 | –
2 | Cc1cc2ncn(Cc3ccc(Cl)c(Cl)c3)c2cc1C | Non-toxic | Non-toxic | 2.5 (≈ 0.763 µg/mL) | > 1000 | Active
3 | Cc1ccc(Cn2cnc3cc(C)c(C)cc32)cc1 | Non-toxic | Non-toxic | > 10 | > 1000 | Active
